pKi: −log10 of the molar value. Activity calls are given as the source filed them. No cut-off for these calls is given here.
Legend:
[1] = target: Cannabinoid receptor 1 (Homo sapiens, UniProt P21554); experiment: biochemical; assay type: cell-based, HEK293
[2] = organism: Homo sapiens; experiment: Selectivity ratio of Ki for human CB1 receptor to Ki for human CB2 receptor
[3] = target: T1, Cannabinoid receptor 2 (Homo sapiens, UniProt P34972); experiment: Displacement of [3H]CP-55940 from human CB2 receptor expressed in HEK cells; assay type: cell-based, HEK293
[4] = target: T1, Cannabinoid receptor 2; experiment: Antagonist activity at human CB2 receptor expressed in CHO cells assessed as inhibition of forskolin-stimulated cAMP level by [35S]GTPgammaS binding assay; assay type: functional, cell-based
Procedure, shortened: (§1)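 CHO cells stably carrying human CB2 (DMEM/F12 with 10% FBS and G418 400 μg/mL, 37 °C, 5% CO2); membranes scraped and pelleted. [35S]GTPγS 0.1 nM with GDP 30 μM, 50 μg membrane protein, in Tris/NaCl/BSA buffer with 5 mM MgCl2, 1 mM DTT and 1 mM EDTA; 60 min at 30 °C. Nonspecific binding with 30 μM GTPγS. Filtration, then scintillation counting.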

[5] = target: T1, Cannabinoid receptor 2; experiment: Antagonist activity at human CB2 receptor expressed in CHO cells assessed as inhibition of forskolin-stimulated cAMP level up to 20 uM by [35S]GTPgammaS binding assay; assay type: functional, cell-based
Procedure, shortened: as §1

[6] = target: T1, Cannabinoid receptor 2; experiment: Antagonist activity at human CB2 receptor expressed in CHO cells assessed as inhibition of forskolin-stimulated cAMP level at < 100 uM by [35S]GTPgammaS binding assay; assay type: functional, cell-based
[7] = target: CYP3A4 (Homo sapiens, UniProt P08684); experiment: Inhibition of CYP3A4 after 1 hr assessed as residual activity; assay type: ADME; conditions: read-out: Activity
[8] = tested on: Mus musculus; experiment: Antinociceptive activity in mouse hind paw assessed as inhibition of formalin-induced nociceptive behavior at 1 to 3 mg/kg, ip administered 15 mins prior to formalin challenge; assay type: functional, organism-based
Procedure, shortened: (§2)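 Mice received ip compound in 20% DMSO in 0.9% NaCl, groups of 8-10, one treatment per animal. Formalin (1.25% in saline, 30 μL) was injected into the dorsal hind paw 15 min later. A blinded observer timed lifting, favoring, licking, shaking and flinching over 0-10 min (early phase) and 20-60 min (late phase). Mean ± SEM; ANOVA with Dunnett's test.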

[9] = tested on: Mus musculus; experiment: Antinociceptive activity in mouse hind paw assessed as inhibition of formalin-induced nociceptive behavior at 3 mg/kg, ip administered 15 mins prior to formalin challenge; assay type: functional, organism-based; design: dose 3 mg/kg
Procedure, shortened: as §2

[10] = tested on: Mus musculus; experiment: Antinociceptive activity in mouse hind paw assessed as inhibition of formalin-induced nociceptive behavior at 1 to 3 mg/kg, ip administered 15 mins prior to formalin challenge in presence of CB2 selective agonist JWH133; assay type: functional, organism-based
Procedure, shortened: as §2

[11] = tested on: Mus musculus; experiment: Antinociceptive activity in mouse hind paw assessed as inhibition of formalin-induced nociceptive behavior at 1 mg/kg, ip administered 15 mins prior to formalin challenge; assay type: functional, organism-based; design: dose 1 mg/kg
Procedure, shortened: as §2

Sequence of Cannabinoid receptor 1 (P21554 whole entry): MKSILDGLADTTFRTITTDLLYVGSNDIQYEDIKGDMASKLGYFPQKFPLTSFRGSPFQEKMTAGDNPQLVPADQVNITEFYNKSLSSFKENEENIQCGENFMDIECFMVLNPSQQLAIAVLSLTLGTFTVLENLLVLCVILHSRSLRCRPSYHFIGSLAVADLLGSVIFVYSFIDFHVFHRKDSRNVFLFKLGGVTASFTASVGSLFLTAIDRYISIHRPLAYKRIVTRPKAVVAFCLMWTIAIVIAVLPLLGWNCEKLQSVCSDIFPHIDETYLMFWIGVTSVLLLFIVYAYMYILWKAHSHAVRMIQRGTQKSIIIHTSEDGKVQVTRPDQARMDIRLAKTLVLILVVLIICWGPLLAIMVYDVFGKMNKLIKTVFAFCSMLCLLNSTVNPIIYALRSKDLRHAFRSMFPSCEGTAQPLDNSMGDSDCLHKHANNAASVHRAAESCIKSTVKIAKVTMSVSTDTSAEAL
T1 sequence (P34972 whole entry): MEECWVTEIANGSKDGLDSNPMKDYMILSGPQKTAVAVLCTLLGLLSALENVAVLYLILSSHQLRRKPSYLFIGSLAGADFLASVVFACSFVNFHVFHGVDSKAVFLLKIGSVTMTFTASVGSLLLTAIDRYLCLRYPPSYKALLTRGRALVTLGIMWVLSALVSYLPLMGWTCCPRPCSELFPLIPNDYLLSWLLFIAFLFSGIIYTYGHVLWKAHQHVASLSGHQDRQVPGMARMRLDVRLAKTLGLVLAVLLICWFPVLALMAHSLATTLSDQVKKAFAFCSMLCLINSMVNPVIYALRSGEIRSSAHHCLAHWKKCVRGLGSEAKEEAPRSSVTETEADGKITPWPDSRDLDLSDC
Sequence of CYP3A4 (P08684 whole entry): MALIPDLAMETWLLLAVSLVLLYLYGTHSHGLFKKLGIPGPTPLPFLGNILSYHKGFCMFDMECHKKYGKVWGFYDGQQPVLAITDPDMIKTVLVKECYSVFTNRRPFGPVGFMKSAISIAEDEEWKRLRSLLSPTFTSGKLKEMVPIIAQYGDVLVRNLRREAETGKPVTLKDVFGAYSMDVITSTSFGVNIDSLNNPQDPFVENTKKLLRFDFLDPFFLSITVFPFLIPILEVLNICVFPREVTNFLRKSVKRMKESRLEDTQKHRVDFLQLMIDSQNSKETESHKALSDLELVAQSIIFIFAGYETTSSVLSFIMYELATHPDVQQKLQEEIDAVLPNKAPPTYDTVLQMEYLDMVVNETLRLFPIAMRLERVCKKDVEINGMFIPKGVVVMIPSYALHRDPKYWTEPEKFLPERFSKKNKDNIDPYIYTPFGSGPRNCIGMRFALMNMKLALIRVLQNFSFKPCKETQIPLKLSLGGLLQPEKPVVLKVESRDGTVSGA

For CCCCCn1cc(C(=O)NC23CC4CC(CC(C4)C2)C3)c(=O)c2cc(-c3cnn(CC(C)C)c3)ccc21, the pKi [1] was 6.61, the Selectivity Index [2] was 5 and the pKi [3] was 7.29.

CCCCCn1cc(C(=O)N[C@H]2C(C)(C)[C@H]3CC[C@]2(C)C3)c(=O)c2cc(-c3ccco3)ccc21 gave a pKi [1] of 6.32, a Selectivity Index [2] of 200 and a pKi [3] of 8.62.

With CCCCCn1cc(C(=O)NC23CC4CC(CC(C4)C2)C3)c(=O)c2cc(-c3ccco3)ccc21 the pKi [1] was < 5.00, the Activity [4] was “Active” and the Activity [5] was “inactive”. The Selectivity Index [2] was > 14300, the Emax [6] was 13.9% and the activity at 1 h [7] was 4%. The Activity [8] was “Active” and the pKi [3] was 9.15.

CCCCCn1cc(C(=O)NC23CC4CC(CC(C4)C2)C3)c(=O)c2cc(-n3cccc3)ccc21 was tested, and the pKi [1] was 7.53, the Selectivity Index [2] was 42 and the pKi [3] was 9.15.

Work on CCCCCn1cc(C(=O)NC23CC4CC(CC(C4)C2)C3)c(=O)c2cc(-c3cc(C)c(OC)c(C)c3)ccc21 yielded a pKi [1] of 6.29, a Selectivity Index [2] of 24 and a pKi [3] of 7.67.

With CCCCCn1cc(C(=O)NC23CC4CC(CC(C4)C2)C3)c(=O)c2cc(-c3ccc(C#N)cc3)ccc21 the pKi [1] was < 5.00, the Selectivity Index [2] was > 239 and the Activity [8] was “Active”. For the same compound, the pKi [3] was 7.38.

With CCCCCn1cc(C(=O)NC23CC4CC(CC(C4)C2)C3)c(=O)c2cc(S(=O)(=O)c3ccccc3)ccc21 the pKi [1] was < 5.00, the Selectivity Index [2] was > 152 and the pKi [3] was 7.18.

CCCCCn1cc(C(=O)NC23CC4CC(CC(C4)C2)C3)c(=O)c2cc(CCc3ccccc3)ccc21 was tested, and the pKi [1] was < 5.00, the Selectivity Index [2] was > 177 and the pKi [3] was 7.25. For the same compound, the Activity [9] was “inactive”.

CCCCCn1cc(C(=O)N[C@H]2C(C)(C)[C@H]3CC[C@]2(C)C3)c(=O)c2cc(Br)ccc21 gave a pKi [1] of 8.55, a Selectivity Index [2] of 0.6 and a pKi [3] of 8.30.

Work on CCCCCn1cc(C(=O)NC23CC4CC(CC(C4)C2)C3)c(=O)c2cc(CC)ccc21 yielded a pKi [1] of 6.05, a Selectivity Index [2] of 53 and a pKi [3] of 7.77.

With C=CCn1cc(C(=O)NC23CC4CC(CC(C4)C2)C3)c(=O)c2cc(-c3ccco3)ccc21 the pKi [1] was < 5.00, the Selectivity Index [2] was > 169 and the pKi [3] was 7.23.

CCCCCn1cc(C(=O)NC23CC4CC(CC(C4)C2)C3)c(=O)c2cc(C3CCCCC3)ccc21 was tested, and the pKi [1] was < 5.00, the Selectivity Index [2] was > 1370 and the Activity [10] was “Active”. For the same compound, the Activity [8] was “inactive” and the pKi [3] was 8.14.

With CCCCCn1cc(C(=O)NC23CC4CC(CC(C4)C2)C3)c(=O)c2cc(Cc3ccc(Cl)cc3Cl)ccc21 the pKi [1] was < 5.00, the Selectivity Index [2] was > 3 and the pKi [3] was 5.41.

For CCCCCn1cc(C(=O)NC23CC4CC(CC(C4)C2)C3)c(=O)c2cc(-c3ccc(Cl)cc3)ccc21, the pKi [1] was < 5.00, the Selectivity Index [2] was > 909 and the pKi [3] was 7.96.

In the case of COc1ccc(C(=O)c2c(C)n(CCN3CCOCC3)c3cc(I)ccc23)cc1, the Activity [11] was “inactive”.

CCCCCn1cc(C(=O)NC23CC4CC(CC(C4)C2)C3)c(=O)c2cc(-c3cccs3)ccc21 was tested, and the pKi [1] was < 5.00, the Selectivity Index [2] was > 4350 and the pKi [3] was 8.64.

With CCCCCn1cc(C(=O)NC23CC4CC(CC(C4)C2)C3)c(=O)c2cc(/C=C/c3ccccc3)ccc21 the pKi [1] was < 5.00, the Selectivity Index [2] was > 153 and the pKi [3] was 7.18.

CCCCCn1cc(C(=O)NC23CC4CC(CC(C4)C2)C3)c(=O)c2cc(-c3ccc(F)cc3F)ccc21 was tested, and the pKi [1] was < 5.00, the Selectivity Index [2] was > 625 and the pKi [3] was 7.80.

With C#Cc1ccc2c(c1)c(=O)c(C(=O)NC13CC4CC(CC(C4)C1)C3)cn2CCCCC the pKi [1] was < 5.00, the Selectivity Index [2] was > 1140 and the pKi [3] was 8.06.

With CCCCCn1cc(C(=O)NC23CC4CC(CC(C4)C2)C3)c(=O)c2cc(I)ccc21 the pKi [1] was 5.68, the Selectivity Index [2] was 101 and the pKi [3] was 7.69.

In the case of CCCCCn1cc(C(=O)NC23CC4CC(CC(C4)C2)C3)c(=O)c2cc(-c3ccc(-c4ccccc4)cc3)ccc21, the pKi [1] was < 5.00, the Selectivity Index [2] was > 55 and the pKi [3] was 6.74.

In the case of CCCCCn1cc(C(=O)NC23CC4CC(CC(C4)C2)C3)c(=O)c2cc(-c3ccc(Cl)s3)ccc21, the pKi [1] was < 5.00, the Selectivity Index [2] was > 223 and the pKi [3] was 7.35.

In the case of CCCCCn1cc(C(=O)NC2CCCCC2)c(=O)c2cc(Br)ccc21, the pKi [1] was 5.77, the Selectivity Index [2] was 2 and the pKi [3] was 6.05.

With CCCCCn1cc(C(=O)NN2CCCCC2)c(=O)c2cc(Br)ccc21 the pKi [1] was 5.72, the Selectivity Index [2] was 5 and the pKi [3] was 6.40.

CCCCCn1cc(C(=O)NC23CC4CC(CC(C4)C2)C3)c(=O)c2cc(C3=CCCCC3)ccc21 was tested, and the pKi [1] was < 5.00, the Selectivity Index [2] was > 1200 and the pKi [3] was 8.08.

In the case of CCCCCn1cc(C(=O)NC23CC4CC(CC(C4)C2)C3)c(=O)c2cc(C#Cc3ccccc3)ccc21, the pKi [1] was < 5.00, the Selectivity Index [2] was > 29 and the pKi [3] was 6.46.

Compound C#CCn1cc(C(=O)NC23CC4CC(CC(C4)C2)C3)c(=O)c2cc(Br)ccc21 has a pKi [1] of 5.49, a Selectivity Index [2] of 64 and a pKi [3] of 7.30.

In the case of CCCCCn1cc(C(=O)NC23CC4CC(CC(C4)C2)C3)c(=O)c2cc(-c3ccc(O)cc3)ccc21, the pKi [1] was < 5.00, the Selectivity Index [2] was > 2380 and the Activity [10] was “inactive”. For the same compound, the Activity [8] was “Active” and the pKi [3] was 8.38.

For CCCCCn1cc(C(=O)NC23CC4CC(CC(C4)C2)C3)c(=O)c2cc(-c3c(C)noc3C)ccc21, the pKi [1] was < 5.00, the Selectivity Index [2] was > 80 and the pKi [3] was 6.90.

CCCCCn1cc(C(=O)NC23CC4CC(CC(C4)C2)C3)c(=O)c2cc(-c3ccc4cc(OC)ccc4c3)ccc21 gave a pKi [1] of 6.44, a Selectivity Index [2] of 7 and a pKi [3] of 7.28.

For C=CCCn1cc(C(=O)NC23CC4CC(CC(C4)C2)C3)c(=O)c2cc(-c3ccco3)ccc21, the pKi [1] was < 5.00, the Selectivity Index [2] was > 2270 and the pKi [3] was 8.36.

CCCCCn1cc(C(=O)NC23CC4CC(CC(C4)C2)C3)c(=O)c2cc([S+]([O-])c3ccccc3)ccc21 (centres undefined) gave a pKi [1] of 6.34, a Selectivity Index [2] of 6 and a pKi [3] of 7.14.

In the case of CCCCCn1cc(C(=O)NC23CC4CC(CC(C4)C2)C3)c(=O)c2cc(-c3ccc(OC)nc3)ccc21, the pKi [1] was < 5.00, the Selectivity Index [2] was > 169 and the pKi [3] was 7.23.

CCCCCn1cc(C(=O)NC23CC4CC(CC(C4)C2)C3)c(=O)c2cc(/C=C/C(C)(C)C)ccc21 was tested, and the pKi [1] was < 5.00, the Selectivity Index [2] was > 140 and the pKi [3] was 7.15.

In the case of CCCCCn1cc(C(=O)NC23CC4CC(CC(C4)C2)C3)c(=O)c2cc(-n3ccnc3)ccc21, the pKi [1] was < 5.00, the Selectivity Index [2] was > 1250 and the pKi [3] was 8.10.
